Source: ChEMBL document CHEMBL1143049, “Preparation, biological activity and endogenous occurrence of N6-benzyladenosines” (Bioorg Med Chem, 2007)

What was measured:
[1] = test system: Nicotiana tabacum; test: Cytokinin activity in tobacco assessed as stimulation of callus growth at 1 umol/L relative to 6-Benzylaminopurine; assay type: functional
Summary of the method: (§1)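 Stimulation of tobacco callus growth. Compounds dissolved in DMSO, brought to 10^-3 M in water and diluted into medium (DMSO ≤0.2%). Range 10^-4 to 10^-8 M, five replicates per concentration, at least three independent repeats. Activity at the optimal concentration given relative to BAP's optimal response, taken as 100.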

[2] = test system: Amaranthus; test: Cytokinin activity in Amaranthus cotyledons assessed as dark induction of betacyanin synthesis at 0.1 mmol/L relative to 6-Benzylaminopurine; assay type: functional
Summary of the method: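 Dark induction of betacyanin in excised Amaranthus cotyledons. DMSO stock brought to 10^-3 M in water, diluted into assay medium (DMSO ≤0.2%). Tested over 10^-4 to 10^-8 M, five replicates per concentration, assay repeated at least three times. Response at the optimal concentration expressed relative to BAP at its optimum (set to 100).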

[3] = test system: Triticum aestivum; test: Cytokinin activity in wheat assessed as retention of chlorophyll in excised wheat leaves at 0.1 mmol/L relative to 6-Benzylaminopurine by senescence assay; assay type: functional
Summary of the method: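 Senescence assay measuring chlorophyll retention in excised wheat leaves. DMSO stocks brought to 10^-3 M with water, then diluted in assay medium to a final DMSO of at most 0.2%. Concentrations 10^-4 to 10^-8 M, quintuplicate, repeated at least three times. Response at the optimal concentration normalised to BAP optimum = 100.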

[4] = test system: B16; test: Antitumor activity against mouse B16 cells after 72 hrs by Calcein AM assay; assay type: functional, cell-based; settings: B16, 72 h
Summary of the method: (§2)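 Cells grown in DMEM at 37 °C under 5% CO2. Compounds added after 12 h preincubation in 96-well plates, final 0.5-170 μM, with 0.6% final DMSO, then 72 h exposure. Viable cells stained with Calcein AM for 1 h and read at 485/538 nm. IC50 (concentration lethal to 50% of cells) taken from dose-response curves. Run in quadruplicate.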

[5] = test system: HOS; test: Antitumor activity against human HOS cells after 72 hrs by Calcein AM assay; assay type: functional, cell-based; summary of the method: as §2
[6] = test system: CCRF-CEM; test: Antitumor activity against human CEM cells after 72 hrs by Calcein AM assay; assay type: functional, cell-based; summary of the method: as §2
[7] = test system: K562; test: Antitumor activity against human K562 cells after 72 hrs by Calcein AM assay; assay type: functional, cell-based; settings: K562, 72 h; summary of the method: as §2
[8] = Antitumor activity against human MCF cells after 72 hrs by Calcein AM assay; assay type: functional, cell-based; summary of the method: as §2
[9] = test system: G-361; test: Antitumor activity against human G361 cells after 72 hrs by Calcein AM assay; assay type: functional, cell-based; settings: G-361, 72 h; summary of the method: as §2
[10] = test system: HL-60; test: Antitumor activity against human HL60 cells after 72 hrs by Calcein AM assay; assay type: functional, cell-based; settings: HL-60, 72 h; summary of the method: as §2
[11] = Cytotoxicity against mouse NIH 3T3 cells after 72 hrs by Calcein AM assay; assay type: cell-based; settings: NIH3T3, 72 h; summary of the method: as §2
[12] = test system: Nicotiana tabacum; test: Cytokinin activity in tobacco assessed as stimulation of callus growth at 0.01 mmol/L relative to 6-Benzylaminopurine; assay type: functional; summary of the method: as §1
[13] = molecular target: Histidine kinase 4 (Arabidopsis thaliana) (UniProt Q9C5U0); test: Activation of Arabidopsis thaliana CRE1/AHK4 cytokinin receptor relative to trans-zeatin; parameters: concentration or dose not given beside the values
Chain of Histidine kinase 4 (Arabidopsis thaliana) (Q9C5U0 whole entry): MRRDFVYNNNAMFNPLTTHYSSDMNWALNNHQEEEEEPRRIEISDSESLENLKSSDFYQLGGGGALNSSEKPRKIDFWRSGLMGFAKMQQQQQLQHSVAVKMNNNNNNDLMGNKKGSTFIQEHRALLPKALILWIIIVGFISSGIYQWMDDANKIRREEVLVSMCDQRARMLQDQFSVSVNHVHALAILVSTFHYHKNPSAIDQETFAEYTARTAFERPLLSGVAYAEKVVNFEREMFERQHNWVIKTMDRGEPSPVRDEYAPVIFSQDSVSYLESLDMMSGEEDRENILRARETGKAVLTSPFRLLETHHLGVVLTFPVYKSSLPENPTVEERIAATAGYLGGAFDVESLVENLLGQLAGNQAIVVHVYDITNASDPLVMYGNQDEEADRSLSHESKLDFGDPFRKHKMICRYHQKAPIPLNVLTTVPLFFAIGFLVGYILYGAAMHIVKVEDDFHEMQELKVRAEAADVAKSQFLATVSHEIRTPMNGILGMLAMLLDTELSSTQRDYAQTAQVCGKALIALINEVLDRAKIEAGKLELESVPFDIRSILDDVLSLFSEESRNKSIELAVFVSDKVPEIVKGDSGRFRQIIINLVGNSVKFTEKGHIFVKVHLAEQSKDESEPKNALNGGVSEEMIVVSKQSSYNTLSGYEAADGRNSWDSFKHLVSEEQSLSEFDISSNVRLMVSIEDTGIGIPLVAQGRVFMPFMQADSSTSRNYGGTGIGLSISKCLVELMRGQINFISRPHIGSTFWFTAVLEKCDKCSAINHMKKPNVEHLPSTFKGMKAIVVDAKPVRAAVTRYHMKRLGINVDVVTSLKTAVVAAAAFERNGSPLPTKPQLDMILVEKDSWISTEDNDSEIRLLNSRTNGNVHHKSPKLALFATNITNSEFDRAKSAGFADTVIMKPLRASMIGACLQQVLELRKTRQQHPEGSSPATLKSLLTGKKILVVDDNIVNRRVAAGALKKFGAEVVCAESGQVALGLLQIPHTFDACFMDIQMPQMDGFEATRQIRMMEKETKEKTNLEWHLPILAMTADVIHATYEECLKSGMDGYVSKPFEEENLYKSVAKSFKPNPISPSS
Summary of the method: (§3)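 E. coli KMI001 carrying pSTV28-AHK3 or pIN-III-AHK4, precultured overnight at 25 °C in M9 + 0.1% casamino acids to OD600 ~1. Diluted 1:600, compound or solvent added, then incubated at 25 °C for 28 h (AHK3) or 17 h (CRE1/AHK4). Supernatant incubated with 4-methylumbelliferyl β-D-galactoside for 1 h at 37 °C and stopped with Na2CO3. Fluorescence read at 365/460 nm. β-galactosidase expressed as nmol 4-MU × OD600⁻¹ × h⁻¹.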

[14] = molecular target: T1, Histidine kinase 3 (Arabidopsis thaliana) (UniProt Q9C5U1); test: Activation of Arabidopsis thaliana AHK3 cytokinin receptor relative to trans-zeatin; parameters: concentration or dose not given beside the values; summary of the method: as §3
T1 sequence (whole entry): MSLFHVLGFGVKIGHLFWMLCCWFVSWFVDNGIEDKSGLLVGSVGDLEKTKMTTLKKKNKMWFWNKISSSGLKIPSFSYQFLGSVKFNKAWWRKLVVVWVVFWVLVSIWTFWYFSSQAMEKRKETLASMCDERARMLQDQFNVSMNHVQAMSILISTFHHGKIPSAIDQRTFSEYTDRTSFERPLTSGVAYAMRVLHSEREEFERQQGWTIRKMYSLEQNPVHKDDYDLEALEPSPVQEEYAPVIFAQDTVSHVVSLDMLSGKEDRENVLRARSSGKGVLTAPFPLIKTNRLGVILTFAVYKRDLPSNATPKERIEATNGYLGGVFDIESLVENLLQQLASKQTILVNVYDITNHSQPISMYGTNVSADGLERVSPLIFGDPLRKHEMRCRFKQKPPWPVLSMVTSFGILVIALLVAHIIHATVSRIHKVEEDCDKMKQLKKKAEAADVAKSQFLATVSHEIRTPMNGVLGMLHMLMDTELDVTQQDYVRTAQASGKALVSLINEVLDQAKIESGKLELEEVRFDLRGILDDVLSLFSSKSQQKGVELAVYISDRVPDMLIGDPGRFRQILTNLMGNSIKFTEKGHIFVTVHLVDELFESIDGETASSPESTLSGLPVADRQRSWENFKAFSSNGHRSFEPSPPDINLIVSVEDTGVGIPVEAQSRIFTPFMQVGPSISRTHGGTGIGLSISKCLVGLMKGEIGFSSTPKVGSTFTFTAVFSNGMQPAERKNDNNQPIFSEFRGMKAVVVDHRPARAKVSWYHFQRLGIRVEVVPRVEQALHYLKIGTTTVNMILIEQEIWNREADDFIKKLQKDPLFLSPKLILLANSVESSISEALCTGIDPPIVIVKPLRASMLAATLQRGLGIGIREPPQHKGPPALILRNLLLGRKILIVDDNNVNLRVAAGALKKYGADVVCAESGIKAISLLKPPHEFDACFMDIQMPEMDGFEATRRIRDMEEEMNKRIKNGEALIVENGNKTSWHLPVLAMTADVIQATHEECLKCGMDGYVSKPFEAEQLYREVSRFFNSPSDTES

Structure (SMILES)	Activity [1] [%]	Activity [2] [%]	Activity [3] [%]	IC50 [4] [µM]	IC50 [5] [µM]	IC50 [6] [µM]	IC50 [7] [µM]	IC50 [8] [µM]	IC50 [9] [µM]	IC50 [10] [µM]	IC50 [11] [µM]	Activity [12] [%]	Activity [13] [%]	Activity [14] [%]
OC[C@H]1O[C@@H](n2cnc3c(NCc4ccc(Br)cc4)ncnc32)[C@H](O)[C@@H]1O	16	30	76	> 167	> 167	20.6	68.2	> 167	> 167	47.4	> 167	–	–	–
OC[C@H]1O[C@@H](n2cnc3c(NCc4ccc(F)c(Cl)c4)ncnc32)[C@H](O)[C@@H]1O	87	82	156	167	> 167	3.4	5.5	> 167	> 167	3.5	> 167	–	–	–
COc1cccc(CNc2ncnc3c2ncn3[C@@H]2O[C@H](CO)[C@@H](O)[C@H]2O)c1O	–	18	10	> 167	> 167	0.3	27.9	20.2	148	0.15	> 167	–	–	–
OC[C@H]1O[C@@H](n2cnc3c(NCc4cc(F)c(F)cc4F)ncnc32)[C@H](O)[C@@H]1O	–	120	99	–	–	–	–	–	–	–	–	95	–	–
COc1ccc(CNc2ncnc3c2ncn3[C@@H]2O[C@H](CO)[C@@H](O)[C@H]2O)c(OC)c1	–	3	30	–	> 167	> 167	> 167	> 167	–	39	–	5	–	–
OC[C@H]1O[C@@H](n2cnc3c(NCc4ccccc4OC(F)F)ncnc32)[C@H](O)[C@@H]1O	–	81	180	–	> 167	–	> 167	> 167	> 167	–	–	89	–	–
Cc1ccc(CNc2ncnc3c2ncn3[C@@H]2O[C@H](CO)[C@@H](O)[C@H]2O)cc1	35	49	54.5	–	> 167	> 167	> 167	> 167	–	> 167	> 167	–	–	–
OC[C@H]1O[C@@H](n2cnc3c(NCc4ccc(F)cc4F)ncnc32)[C@H](O)[C@@H]1O	96	88	171	> 167	> 167	7.1	9.6	> 167	> 167	3.4	> 167	–	–	–
Cc1cccc(CNc2ncnc3c2ncn3[C@@H]2O[C@H](CO)[C@@H](O)[C@H]2O)c1O	–	55	–	> 167	> 167	0.9	18	6.9	> 167	15	–	5	–	–
OC[C@H]1O[C@@H](n2cnc3c(NCc4cccc(Br)c4)ncnc32)[C@H](O)[C@@H]1O	–	151	89	> 167	> 167	5	19.7	> 167	> 167	8	> 167	82	–	–
OC[C@H]1O[C@@H](n2cnc3c(NCc4ccc(Cl)c(Cl)c4)ncnc32)[C@H](O)[C@@H]1O	17	68	151	> 167	> 167	3.8	10.8	88.8	145	2	–	–	–	–
OC[C@H]1O[C@@H](n2cnc3c(NCc4ccc(F)c(F)c4F)ncnc32)[C@H](O)[C@@H]1O	–	95	144	> 167	> 167	58.2	> 167	> 167	> 167	13	–	94	–	–
OC[C@H]1O[C@@H](n2cnc3c(NCc4cc(F)cc(F)c4)ncnc32)C(O)C1O (stereo not given in full)	95	110	195	> 167	–	24.5	> 167	> 167	> 167	9.1	> 167	–	–	–
OC[C@H]1O[C@@H](n2cnc3c(NCc4ccccc4)ncnc32)[C@H](O)[C@@H]1O [N6-BENZYLADENOSINE]	–	–	–	> 167	> 167	1.4	5.5	5.4	> 167	0.94	39	–	0.35	2.53
Cc1ccccc1CNc1ncnc2c1ncn2[C@@H]1O[C@H](CO)[C@@H](O)[C@H]1O [METRIFUDIL]	98	99	141	–	> 167	14	> 167	> 167	> 167	3.3	> 167	–	–	–
OC[C@H]1O[C@@H](n2cnc3c(NCc4ccc(F)cc4Cl)ncnc32)[C@H](O)[C@@H]1O	–	115	165	> 167	> 167	20.9	15.6	> 167	> 167	9	> 167	98	–	–
COc1ccc(CNc2ncnc3c2ncn3[C@@H]2O[C@H](CO)[C@@H](O)[C@H]2O)cc1O	–	24	19	–	–	> 167	> 167	> 167	–	> 167	> 167	–	–	–
COc1ccc(CNc2ncnc3c2ncn3[C@@H]2O[C@H](CO)[C@@H](O)[C@H]2O)cc1	2	17	65.5	19.5	> 167	> 167	156	> 167	115	> 167	–	–	0.22	2.45
